Published values pooled from the literature.
Target: Serine/threonine-protein kinase 17A (STK17A, Homo sapiens, UniProt Q9UEE5)
Sequence (Q9UEE5 1-414, as in one of the studies): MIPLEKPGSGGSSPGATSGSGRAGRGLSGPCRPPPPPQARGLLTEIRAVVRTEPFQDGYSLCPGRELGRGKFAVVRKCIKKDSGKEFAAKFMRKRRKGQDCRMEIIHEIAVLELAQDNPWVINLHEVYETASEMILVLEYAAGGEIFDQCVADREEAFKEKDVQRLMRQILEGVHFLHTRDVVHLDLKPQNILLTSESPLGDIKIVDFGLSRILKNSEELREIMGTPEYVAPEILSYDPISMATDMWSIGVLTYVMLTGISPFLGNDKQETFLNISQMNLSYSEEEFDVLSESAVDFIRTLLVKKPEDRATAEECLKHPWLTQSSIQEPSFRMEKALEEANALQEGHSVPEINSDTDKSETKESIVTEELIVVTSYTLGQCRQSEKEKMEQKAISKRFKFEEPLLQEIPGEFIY

| Compound | assay | setting | quantity | result |
| --- | --- | --- | --- | --- |
| COc1ncccc1-c1cnn2ccc(N3CCN(C(=O)OC(C)C)CC3)nc12 | binding, competition with immobilised ligand | 1 µM | remaining binding | 6.4% |
| Cn1cncc1[C@](O)(COc1ccc(C#N)cc1-c1ccc(OC(F)(F)F)cc1)c1ccc(C#N)cc1 | cell-free assay, competition with immobilised ligand | 1 µM | remaining binding | 100% |
| C#Cc1n[nH]c2c(-c3cn([C@@H](C)c4ccccc4)c(=O)[nH]c3=O)cc(F)cc12 | enzyme activity, inhibitor | 0.1 µM | inhibition | 1.1% |
| Cn1cc(-c2cccc(N3CCc4c(sc5c4CC(C)(C)C5)C3=O)c2CO)cc(Nc2ccncn2)c1=O | enzyme activity, inhibitor | 1 µM | inhibition | -5% |
| Nc1ncc(-c2nc(N3CCOCC3)nc(N3CCOCC3)n2)c(C(F)F)n1 | binding, competition with immobilised ligand | 10 µM | remaining binding | 89% |
| Cn1cc(-c2cc(F)cc(N3CCn4c(cc5c4CCCC5)C3=O)c2CO)cc(Nc2ccc(N3CCN(C4COC4)CC3)cn2)c1=O | enzyme activity, inhibitor | 0.1 µM | inhibition | 3% |
| O=c1[nH]c2ccccc2n1C1CCN(Cc2ccc(-c3[nH]c4cc5ncnc5cc4nc3-c3ccccc3)cc2)CC1 | cell-free assay | 0.5 µM | remaining signal | 98.2% |
| Cc1nn(C)cc1-c1nc2c(N3CCN(Cc4ccc(Cl)cc4)CC3)c(Cl)cnc2[nH]1 | binding, competition with immobilised ligand | 1 µM | remaining binding | 13% |
| C#Cc1n[nH]c2c(-c3cn([C@@H](C)c4ccccn4)c(=O)[nH]c3=O)cc(F)cc12 | enzyme activity, inhibitor | 0.1 µM | inhibition | -0.6% |
| CC(C)(C)c1cc(C=C(C#N)C#N)cc(Br)c1O | enzyme activity, inhibitor | 0.5 µM | remaining activity | 92.3% |
